# Source: ChEMBL document CHEMBL1671864, “First assessment in humans of the safety, tolerability, pharmacokinetics, and ex vivo pharmacodynamic antimalarial activity of the new artemisinin derivative artemisone” (Antimicrob Agents Chemother, 2008)
# Key:
# [1] = Apparent volume of distribution with respect to the bioavailability in healthy human at 80 mg, po administered as four 20 mg immediate release tablets daily for 3 days during 10 hrs overnight fasting state measured after 1 day; assay type: ADME, organism-based; conditions: in vivo, read-out: Vc/F
# Outline: (§1)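 Healthy Caucasian males took 40 mg (2×20-mg IR tablets) or 80 mg (4 tablets) orally daily for 3 days after a 10-h fast. Plasma parent drug was measured by LC/MS-MS from predose to 14 h after the first and third doses. Noncompartmental analysis: AUC by log-linear trapezoid extrapolated via kel, CL/F = dose/AUC, V/F = CL/F÷kel, geometric means.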
# [2] = test system: Homo sapiens; test: Toxicity in healthy human assessed as occurrence of adverse event at 80 mg, po administered daily for 3 days as four 20-mg immediate-release tablets during 10 hrs overnight fasting state; assay type: organism-based; conditions: in vivo
# Outline: (§2)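 3-day daily oral tablet dosing in healthy Caucasian men (8 active, 4 placebo per dose). Adverse events were collected by open questioning and spontaneous report. Severity was graded mild (daily activities unaffected), moderate (some interference) or severe (activities not completed).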
# [3] = Cmax in healthy human plasma at 30 mg, po administered as single ascending doses as solution during 10 hrs overnight fasting state; assay type: ADME, organism-based; design: dose 30 mg, route oral
# Outline: (§3)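 Healthy Caucasian male volunteers, single oral dose with 240 ml water after a 10-h overnight fast. Heparinised venous blood was drawn predose and at 0.25–14 h. Plasma was stored frozen. Parent drug and metabolites M1–M3 were measured by LC/MS-MS (MRM, deuterated internal standard). Noncompartmental analysis gave Cmax observed, t1/2 = 0.693/kel (terminal regression) and MRT = AUMC/AUC. Values are geometric means.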
# [4] = test system: Homo sapiens; test: Toxicity in healthy human assessed as decrease in glutamate dehydrogenase level at 80 mg, po administered daily for 3 days as four 20-mg immediate-release tablets during 10 hrs overnight fasting state measured after 2 days last post treatment; assay type: organism-based; conditions: in vivo, 48 h
# [5] = Half life in healthy human plasma at 10 mg, po administered as single ascending doses as solution during 10 hrs overnight fasting state; assay type: ADME, organism-based; outline: as §3
# [6] = Half life in healthy human plasma at 30 mg, po administered as single ascending doses as solution during 10 hrs overnight fasting state; assay type: ADME, organism-based; outline: as §3
# [7] = Mean residence time in healthy human at 80 mg, po administered as single immediate release tablets during 10 hrs overnight fasting state; assay type: ADME, organism-based; conditions: in vivo
# Outline: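 Healthy Caucasian male volunteers (n=6 active, 2 placebo, randomized), single 80 mg dose as four 20-mg tablets with 240 ml water after 10-h fast. Venous lithium-heparin plasma sampled predose and 0.25–14 h; analysed by LC/MS-MS (MRM, deuterated internal standard). Noncompartmental analysis; Tmax observed directly; MRT = AUMC/AUC with extrapolation to infinity via kel.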
# [8] = Half life in healthy human plasma at 80 mg, po administered as four 20 mg immediate release tablets daily for 3 days during 10 hrs overnight fasting state measured after 3 day; assay type: ADME, organism-based
# Outline: (§4)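 Healthy Caucasian males took tablets once daily for 3 days with 240 ml water after a 10-h fast. Heparinised blood was drawn predose and at 0.25–14 h after the first and last doses. Plasma parent drug and metabolites M1–M3 were measured by LC/MS-MS (MRM, deuterated internal standard). Noncompartmental analysis gave Cmax observed, t1/2 = 0.693/kel and MRT = AUMC/AUC. Values are geometric means.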
# [9] = Apparent oral clearance in healthy human at 40 mg, po administered as two 20 mg immediate release tablets daily for 3 days during 10 hrs overnight fasting state measured after 3 day; assay type: ADME, organism-based; conditions: in vivo; outline: as §1
# [10] = Apparent volume of distribution with respect to the bioavailability in healthy human at 10 mg, po administered as single ascending doses as solution during 10 hrs overnight fasting state; assay type: ADME, organism-based; conditions: in vivo, read-out: Vc/F
# Outline: (§5)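 Single ascending oral doses in healthy Caucasian men, given fasted (10-h overnight) with 240 ml water: 10, 20, 30 or 40 mg as oral solution, or 80 mg as IR tablets. Parent plasma levels by LC/MS-MS over 0.25–14 h. Noncompartmental analysis: kel by terminal-phase least-squares regression, AUC extrapolated to infinity, CL/F = dose/AUC, V/F = CL/F÷kel.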
# [11] = Half life in healthy human plasma at 20 mg, po administered as single ascending doses as solution during 10 hrs overnight fasting state; assay type: ADME, organism-based; outline: as §3
# [12] = Apparent oral clearance in healthy human at 10 mg, po administered as single ascending doses as solution during 10 hrs overnight fasting state; assay type: ADME, organism-based; conditions: in vivo; outline: as §5
# [13] = AUC in healthy human plasma at 40 mg, po administered as two 20 mg immediate release tablets daily for 3 days during 10 hrs overnight fasting state measured after 1 day; assay type: ADME, organism-based; design: time < 10 hr, dose 40 mg, route oral; outline: as §1
# [14] = Half life in healthy human plasma at 80 mg, po administered as four 20 mg immediate release tablets daily for 3 days during 10 hrs overnight fasting state measured after 1 day; assay type: ADME, organism-based; outline: as §4
# [15] = Cmax in healthy human plasma at 40 mg, po administered as two 20 mg immediate release tablets daily for 3 days during 10 hrs overnight fasting state measured after 3 day; assay type: ADME, organism-based; design: dose 40 mg, route oral; outline: as §4
# [16] = Apparent volume of distribution with respect to the bioavailability in healthy human at 20 mg, po administered as single ascending doses as solution during 10 hrs overnight fasting state; assay type: ADME, organism-based; conditions: in vivo, read-out: Vc/F; outline: as §5
# [17] = test system: Homo sapiens; test: Toxicity in healthy human assessed as occurrence of changes in electrocardiogram parameters at 40 mg, po administered daily for 3 days as two 20-mg immediate-release tablets during 10 hrs overnight fasting state; assay type: organism-based; conditions: in vivo
# Outline: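 Healthy Caucasian men received single ascending doses (10–40 mg solution, 80 mg tablets) or 3-day daily tablet courses, all fasting, with randomized placebo controls. Supine blood pressure, heart rate and resting 12-lead ECG were recorded before and after dosing.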
# [18] = Mean residence time in healthy human at 80 mg, po administered as four 20 mg immediate release tablets daily for 3 days during 10 hrs overnight fasting state measured after 3 day; assay type: ADME, organism-based; conditions: in vivo; outline: as §4
# [19] = Apparent volume of distribution with respect to the bioavailability in healthy human at 30 mg, po administered as single ascending doses as solution during 10 hrs overnight fasting state; assay type: ADME, organism-based; conditions: in vivo, read-out: Vc/F; outline: as §5
# [20] = Mean residence time in healthy human at 30 mg, po administered as single ascending doses as solution during 10 hrs overnight fasting state; assay type: ADME, organism-based; conditions: in vivo; outline: as §3
# [21] = test system: Homo sapiens; test: Toxicity in healthy human assessed as increase in alanine aminotransferase level at 80 mg, po administered daily for 3 days as four 20-mg immediate-release tablets during 10 hrs overnight fasting state measured after 24 hrs last post treatment; assay type: organism-based; conditions: in vivo
# [22] = test system: Homo sapiens; test: Toxicity in healthy human assessed as occurrence of adverse event at 40 mg, po administered daily for 3 days as two 20-mg immediate-release tablets during 10 hrs overnight fasting state; assay type: organism-based; conditions: in vivo; outline: as §2
# [23] = Apparent oral clearance in healthy human at 40 mg, po administered as two 20 mg immediate release tablets daily for 3 days during 10 hrs overnight fasting state measured after 1 day; assay type: ADME, organism-based; conditions: in vivo; outline: as §1
# [24] = Half life in healthy human plasma at 80 mg, po administered as single immediate release tablets during 10 hrs overnight fasting state; assay type: ADME, organism-based; outline: as §3
# [25] = test system: Plasmodium falciparum; test: Antimalarial activity against Plasmodium falciparum K1 in human plasma assessed as inhibition of hypoxanthine uptake by intraerythrocytic malaria parasites by hypoxanthine incorporation assay; assay type: functional, organism-based
# Outline: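 K1 or TM90-C2A parasites were sorbitol-synchronized and cultured in RPMI 1640. Drug was diluted in drug-free human serum (0.04–40 ng/ml) or subject plasma was diluted twofold (8–8,192). Parasites were added at 2% hematocrit, 1% parasitemia (>95% rings), and [3H]hypoxanthine uptake was measured over 48 h. IC50 or ID50 came from concentration or dilution-response curves. Equivalent concentration = ID50 × IC50.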
structure (smiles),measurement,setting,value
C[C@H]1[C@H](N2CCS(=O)(=O)CC2)O[C@@H]2O[C@@]3(C)CC[C@H]4[C@H](C)CC[C@@H]1[C@@]24OO3 [ARTEMIFONE],Vd/F,[1],13 L/kg
same,Activity,[2],Non-toxic
same,Cmax,[3],50.5 ng/mL
same,Activity,[4],Non-toxic
same,half-life,[5],1.51 h
same,half-life,[6],3.14 h
same,MRT,[7],2.64 h
same,half-life,[8],3.07 h
same,CL/F,[9],3500 mL/min
same,Vd/F,[10],8.93 L/kg
same,half-life,[11],3.48 h
same,CL/F,[12],5640 mL/min
same,AUC at 10 h,[13],184 ng·h/mL
same,half-life,[14],2.97 h
same,Cmax,[15],95 ng/mL
same,Vd/F,[16],19.1 L/kg
same,Activity,[17],Non-toxic
same,MRT,[18],3.53 h
same,Vd/F,[19],26.6 L/kg
same,MRT,[20],2.29 h
same,Activity,[21],Non-toxic
same,Activity,[22],Non-toxic
same,CL/F,[23],3630 mL/min
same,half-life,[24],2.79 h
same,IC50,[25],0.6 ng/mL
